Paper PMC3018740 (Fitoterapia, 2010)
Entries after “also recorded” stand apart in the source; their conditions may differ.

What was measured:
Human recombinant COX-2 [1] = target: T1, Human recombinant COX-2 (Homo sapiens, UniProt P35354); assay: Pulsed ultrafiltration LC-MS-MS screening for COX-2 ligands; type: binding; conditions: for Relative binding to COX-2: bound/free ratio = (pulsed ultrafiltration peak area)/(peak area washing buffer); for Specific binding to COX-2 (in words): pulsed ultrafiltration LC-MS-MS
T1 sequence (P35354 18-604): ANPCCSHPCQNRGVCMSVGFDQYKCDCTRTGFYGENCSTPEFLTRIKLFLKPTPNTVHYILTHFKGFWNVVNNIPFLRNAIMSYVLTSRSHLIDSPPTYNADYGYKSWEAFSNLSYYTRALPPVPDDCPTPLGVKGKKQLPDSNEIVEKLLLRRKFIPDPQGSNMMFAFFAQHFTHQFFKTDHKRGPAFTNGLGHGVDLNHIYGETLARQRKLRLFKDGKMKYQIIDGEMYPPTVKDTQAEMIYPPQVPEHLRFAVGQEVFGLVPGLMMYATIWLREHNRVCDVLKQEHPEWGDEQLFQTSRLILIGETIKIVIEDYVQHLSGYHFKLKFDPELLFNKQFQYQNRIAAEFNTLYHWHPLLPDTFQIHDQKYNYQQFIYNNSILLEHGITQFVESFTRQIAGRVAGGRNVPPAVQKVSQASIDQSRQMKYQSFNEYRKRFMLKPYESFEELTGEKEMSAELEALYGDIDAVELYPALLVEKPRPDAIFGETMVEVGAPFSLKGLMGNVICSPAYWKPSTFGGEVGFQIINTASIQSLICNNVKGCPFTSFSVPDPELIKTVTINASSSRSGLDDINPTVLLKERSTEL

COX-2 = conditions: read-out: Previously reported IC50 for inhibition of COX-2; cell-based assay; cited from earlier work
Human recombinant COX-2 [2] = target: T1, Human recombinant COX-2; assay: COX-2 inhibition assay; type: biochemical; conditions: read-out: IC50 COX-2; purified compounds
ovine COX-1 = target: T2, ovine COX-1 (Ovis aries, UniProt P05979); assay: COX-1 inhibition assay; type: biochemical; conditions: for IC50: read-out: IC50 COX-1, purified compounds
T2 sequence (P05979 25-600): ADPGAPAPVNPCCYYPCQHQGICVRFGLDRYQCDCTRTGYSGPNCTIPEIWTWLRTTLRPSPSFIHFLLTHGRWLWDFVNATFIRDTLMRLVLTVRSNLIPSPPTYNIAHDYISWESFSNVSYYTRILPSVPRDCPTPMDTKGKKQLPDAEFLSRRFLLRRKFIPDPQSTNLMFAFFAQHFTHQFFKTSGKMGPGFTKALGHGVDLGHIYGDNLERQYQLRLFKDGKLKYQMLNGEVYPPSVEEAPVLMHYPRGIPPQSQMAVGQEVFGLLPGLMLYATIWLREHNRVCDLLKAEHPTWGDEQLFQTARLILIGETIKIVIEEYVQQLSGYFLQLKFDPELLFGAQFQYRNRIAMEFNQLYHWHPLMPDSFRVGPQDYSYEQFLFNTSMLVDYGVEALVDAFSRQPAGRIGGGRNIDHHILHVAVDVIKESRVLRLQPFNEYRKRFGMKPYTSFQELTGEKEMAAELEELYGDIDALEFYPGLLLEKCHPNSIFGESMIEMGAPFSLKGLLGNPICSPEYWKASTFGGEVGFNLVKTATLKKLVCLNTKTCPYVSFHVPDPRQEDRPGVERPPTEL
Outline: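 PGE2 produced by COX-1 with test compound present was quantified by LC-MS-MS. Percent inhibition was calculated against PGE2 from the negative-control incubation. Each compound was tested at 12 concentrations, three times each. IC50 was obtained by fitting the inhibition curve.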

Row | Compound | Relative binding to COX-2 (Human recombinant COX-2 [1]) | Specific binding to COX-2 (in words) (Human recombinant COX-2 [1]) | IC50 (COX-2) | IC50 (Human recombinant COX-2 [2]) | Inhibition of COX-1 (in words) (ovine COX-1) | IC50 (ovine COX-1)
1 | 6-dehydro-6-gingerol | 0 |  |  |  |  | 
2 | CCCCC/C=C/[C@H](O)CC(=O)CCc1ccc(O)c(OC)c1 [6-dehydro-8-gingerol] | 0 |  |  |  |  | 
3 | CCCCCCC/C=C/[C@H](O)CC(=O)CCc1ccc(O)c(OC)c1 [6-dehydro-10-gingerol] | 0.15 ± 0.01 | bound to the enzyme active site |  |  |  | 
4 | CCCCC[C@H](O)C[C@H](O)CCc1ccc(O)c(OC)c1 [6-gingerdiol] | 0 |  |  |  |  | 
5 | CCCCCC(=O)CC(=O)CCc1ccc(O)c(OC)c1 [6-gingerdione] | 0.23 ± 0.02 | bound to the enzyme active site |  |  |  | 
6 | CCCCC[C@H](O)CC(=O)CCc1ccc(O)c(OC)c1 [6-gingerol] | 0 | not 6-gingerol or 8-gingerol bound to COX-2 | > 50 µM |  |  | 
7 | CCCCCCCC(=O)CCc1ccc(O)c(OC)c1 [6-paradol] |  | bound to the enzyme active site; also recorded: bound to COX-2 |  |  |  | 
8 | CCCCC/C=C/C(=O)CCc1ccc(O)c(OC)c1 [6-shogaol] | 0 | COX-2 ligands but not 6-shogaol or 12-shogaol | 2.1 µM |  |  | 
9 | CCCCCCCC(O)CC(O)CCc1ccc(O)c(OC)c1 (stereo not shown) [8-gingerdiol] | 0 |  |  |  |  | 
10 | CCCCCCCC(=O)CC(=O)CCc1ccc(O)c(OC)c1 [8-gingerdione] | 0.20 ± 0.03 | bound to the enzyme active site |  |  |  | 
11 | CCCCCCC[C@H](O)CC(=O)CCc1ccc(O)c(OC)c1 [8-gingerol] | 0 | not 6-gingerol or 8-gingerol bound to COX-2 | 10 µM |  |  | 
12 | CCCCCCCCCC(=O)CCc1ccc(O)c(OC)c1 [8-paradol] | 0.70 ± 0.02 | bound to the enzyme active site; also recorded: bound to COX-2 |  |  |  | 
13 | CCCCCCC/C=C/C(=O)CCc1ccc(O)c(OC)c1 [8-shogaol] | 0.27 ± 0.02 | bound to the enzyme active site; also recorded: COX-2 ligands | 7.2 µM | 17.5 ± 2.2 µM | No inhibition of COX-1 was detected; also recorded: did not inhibit COX-1 | > 50 µM
14 | CCCCCCCCCC(=O)CC(=O)CCc1ccc(O)c(OC)c1 [10-gingerdione] | 0.24 ± 0.05 | bound to the enzyme active site |  |  |  | 
15 | CCCCCCCCC[C@H](O)CC(=O)CCc1ccc(O)c(OC)c1 [10-gingerol] | 0.17 ± 0.03 | bound to the enzyme active site; also recorded: bound to COX-2 |  | 32 ± 1.5 µM | No inhibition of COX-1 was detected; also recorded: did not inhibit COX-1 | > 50 µM
16 | CCCCCCCCCCCC(=O)CCc1ccc(O)c(OC)c1 [10-paradol] | 0 | not 10-paradol bound to COX-2 |  |  |  | 
17 | CCCCCCCCC/C=C/C(=O)CCc1ccc(O)c(OC)c1 [10-shogaol] | 0.35 ± 0.03 | bound to the enzyme active site; also recorded: COX-2 ligands |  | 7.5 ± 0.6 µM | No inhibition of COX-1 was detected; also recorded: did not inhibit COX-1 | > 50 µM
18 | CCCCCCCCCCC[C@H](O)CC(=O)CCc1ccc(O)c(OC)c1 [12-gingerol] | 0.23 ± 0.01 | bound to the enzyme active site; also recorded: bound to COX-2 |  |  |  | 
19 | CCCCCCCCCCC/C=C/C(=O)CCc1ccc(O)c(OC)c1 [12-shogaol] | 0 | COX-2 ligands but not 6-shogaol or 12-shogaol |  |  |  | 
